Laboratory results: article PMC3880621 (Journal of medicinal chemistry, 2013)

Assays:
[1] = type: physicochemical; conditions: for rate of decomposition of NONO-salicylate derivatives: spontaneous, pH not printed at the place
Guinea pig serum = type: in vitro ADME; conditions: pH 7.4, 37°C; for first-order rate constant k2 of loss of 241 nm peak: 2% guinea pig serum, second, slow process
Procedure, shortened: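 Test compound added from a 1000× DMSO stock to 50 μM DTPA in Ca/Mg-free DPBS, pH 7.4, with 2% guinea pig serum at 37°C; blank was buffer plus serum. UV spectra taken every second for 600 s, then every 60–120 s; total scan 2500 s to 62 h. Rate constants from fitting A = ΔAe^(−kt) + A∞.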

Stomach ulcerogenicity = type: in vivo, Sprague-Dawley rats; conditions: rats; for ulcer index: 1.38 mmol/kg p.o., 6 h post-administration; for ulcerogenicity compared to control: 1.38 mmol/kg
Procedure, shortened: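 Sprague-Dawley rats fasted 24 h with water available, then dosed orally at 1.38 mmol/kg suspended in 1.2 mL 1% methylcellulose; controls received vehicle. Killed by CO2 at 6 h; stomachs removed onto ice and lesions inspected under a magnifier, scored by size. Ulcer index = summed ulcer length per stomach, averaged over the animals in the group.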

HUVECs = test: MTT cell viability assay, HUVECs; type: cell-based, human; conditions: 48 h, 25-100 μM, n = 1
Procedure, shortened: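 HUVECs kept in endothelial growth medium at 37°C, 5% CO2, 80% humidity. Seeded at 8,000–10,000 per well, grown overnight, then treated 48 h across a concentration range (prodrugs 0–200 μM). MTT (2 mg/mL solution) added for 1 h at 37°C; medium removed, formazan dissolved in DMSO, absorbance read at 550 nm. One experiment, at least triplicate wells.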

[2] = Fetal bovine serum induced hydrolysis, followed spectrophotometrically; type: in vitro ADME; conditions: pH 7.4, 37°C, n = 1
COX-2 = test: PGE2 levels in A549 cells; type: cell-based, human; conditions: 25 and 50 μM, 24 h
Procedure, shortened: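 A549 cells grown in RPMI 1640 with 10% FBS and penicillin/streptomycin. Seeded at 50,000 per well, grown 12 h, then given test compound at 25 or 50 μM (0.1% DMSO) for 24 h at 37°C. Supernatant PGE2 measured by competitive EIA (AChE tracer plus monoclonal antibody, overnight at 4°C), developed with Ellman's reagent, absorbance at […]. Triplicate.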

GAPDH = GAPDH (Homo sapiens, UniProt P04406); test: GAPDH activity in A549 cells; type: cell-based; conditions: 100 μM, 1 h
GAPDH, sequence (P04406 whole entry): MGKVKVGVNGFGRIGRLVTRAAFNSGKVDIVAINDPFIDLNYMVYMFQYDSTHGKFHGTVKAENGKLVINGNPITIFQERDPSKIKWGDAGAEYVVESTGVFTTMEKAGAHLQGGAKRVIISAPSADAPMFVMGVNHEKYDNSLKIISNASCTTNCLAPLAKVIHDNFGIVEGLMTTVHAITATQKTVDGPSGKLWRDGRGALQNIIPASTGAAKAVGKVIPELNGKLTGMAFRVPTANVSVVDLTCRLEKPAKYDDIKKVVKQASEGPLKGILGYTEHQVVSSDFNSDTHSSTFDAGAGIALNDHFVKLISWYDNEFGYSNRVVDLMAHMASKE
Procedure, shortened: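 A549 cells, seeded at 30,000 per well and grown overnight, exposed to test compound at 100 μM for 1 h at 37°C. Cells lysed in kit lysis buffer for 20 min at 4°C. Lysate mixed with kit mastermix; fluorescence read at 570 nm with excitation at 540 nm. Triplicate; mean ± SD; one-way ANOVA versus untreated control.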

[3] = tested on: isolated murine ventricular myocytes; type: cell-based, mouse; conditions: 500 μM
[4] = tested on: various cancer cells lines; conditions: read-out: IC50 (cytotoxicity); cited from earlier work
[5] = pH 7.4, PBS with 50 μM DTPA, 37°C

| rate of decomposition of NONO-salicylate derivatives [1] | rate constant of hydrolysis/decomposition at pH 10 ([1]; pH 10, 37°C) | SMILES | first-order rate constant of decomposition at 241 nm [1, 5] | first-order rate constant k2 of loss of 241 nm peak (Guinea pig serum) | ulcer index (Stomach ulcerogenicity) | ulcerogenicity compared to control (Stomach ulcerogenicity) | effect on viability of HUVECs (HUVECs) | other results |
| --- | --- | --- | --- | --- | --- | --- | --- | --- |
| – | – | CCN(CC)/[N+]([O-])=N/OCOC(=O)c1ccccc1OC(C)=O [DEA/NO-aspirin, O^2-(Acetylsalicyloyloxymethyl)-1-(N,N-diethylamino)-diazen-1-ium-1,2-diolate] | 5.3e-06 s⁻¹ | (1.1 ± 0.6) × 10^−3 s^−1 | 0 | not significantly increased compared to control | no effect on viability up to 100 μM | rate constant of initial growth near 250 nm (production of DEA/NO) ([1]; pH 10, 37°C): (4.5 ± 0.6) × 10^−5 s^−1 |
| 3.1e-05 s⁻¹ | – | CCN(CC)/[N+]([O-])=N/OCOC(=O)c1ccccc1O [DEA/NO-salicylate, O^2-(2-hydroxybenzoyloxymethyl)-1-(N,N-diethylamino)-diazen-1-ium-1,2-diolate] | – | – | – | – | – | – |
| – | 4.1 × 10^−4 s^−1 | CC(C)N/[N+]([O-])=N/[O-].[Na+] [IPA/NO, sodium 1-(N-isopropylamino)diazen-1-ium-1,2-diolate, reference compound] | – | – | – | – | – | – |
| 7e-05 s⁻¹ | – | CC(C)N/[N+]([O-])=N/OCOC(=O)c1ccccc1O [IPA/NO-salicylate, O^2-(2-hydroxybenzoyloxymethyl)-1-(N-isopropylamino)-diazen-1-ium-1,2-diolate] | – | – | – | – | – | – |
| – | (1.6 ± 0.5) × 10^−4 s^−1 | CC(=O)Oc1ccccc1C(=O)O [aspirin, acetylsalicylic acid, reference compound] | – | – | 57.4 ± 3.1 | – | – | first-order rate constant of spontaneous hydrolysis at 295 nm [1, 5]: 9.8e-06 s⁻¹; rate of hydrolysis in the presence of guinea pig serum (Guinea pig serum; guinea pig serum): (4.7 ± 0.17) × 10^−4 s^−1; IC50 [4]: > 1000 µM |

| SMILES | rate of decomposition of NONO-salicylate derivatives [1] | rate constant of hydrolysis/decomposition at pH 10 ([1]; pH 10, 37°C) | first-order rate constant of decomposition at 241 nm [1, 5] | first-order rate constant k2 of loss of 241 nm peak (Guinea pig serum) | ulcer index (Stomach ulcerogenicity) | ulcerogenicity compared to control (Stomach ulcerogenicity) | effect on viability of HUVECs (HUVECs) | other results |
| --- | --- | --- | --- | --- | --- | --- | --- | --- |
| CC(=O)Oc1ccccc1C(=O)OCO/N=[N+](\[O-])NC(C)C [IPA/NO-aspirin, O^2-(Acetylsalicyloyloxymethyl)-1-(N-isopropylamino)-diazen-1-ium-1,2-diolate] | – | (3.5 ± 0.8) × 10^−3 s^−1 | (2.6 ± 0.2) × 10^−5 s^−1 | (6.5 ± 0.12) × 10^−4 s^−1 | – | not significantly increased compared to control | no effect on viability up to 100 μM | rate constant of decomposition with FBS [2]: 2.7e-05 s⁻¹; PGE2 levels (COX-2): decreased most significantly; inhibition of GAPDH activity (GAPDH): highest; change of time of half-relaxation from peak shortening ([3]; mean ± SEM): −17 ± 3%; increase in sarcomere shortening from control ([3]; n = 12, mean ± SEM): +201 ± 18% |
